The target of assay [1] is Cathepsin B (Rattus norvegicus, UniProt P00787). As to the kind of experiment: Binding affinity to cathepsin B in crude rat liver homogenates using [125I]DCG-04 based competition protein labeling by SDS-PAGE method. In kind it is tissue-based. Summed up: (§1)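 Rat liver lysate (50 µg protein in 50 mM sodium acetate, 2 mM DTT, 5 mM MgCl2, pH 5.5) was preincubated with compound from 50 mM DMSO stocks for 30 min at room temperature. [125I]DCG-04 (10^6 c.p.m.) was then added for 45 min at room temperature. Bands were resolved by SDS-PAGE, imaged and quantified, and IC50 was taken from the linear portion of the signal versus inhibitor concentration plot.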

Assay [2] has as its target Cathepsin Z (Rattus norvegicus, UniProt Q9R1T3). As to the kind of experiment: Binding affinity to cathepsin Z in crude rat liver homogenates using [125I]DCG-04 based competition protein labeling by SDS-PAGE method. It counts as tissue-based. The procedure, abridged:
as §1

The target of assay [3] is T1, Cathepsin J (Rattus norvegicus, UniProt Q63088).
T1 sequence (Q63088 whole entry): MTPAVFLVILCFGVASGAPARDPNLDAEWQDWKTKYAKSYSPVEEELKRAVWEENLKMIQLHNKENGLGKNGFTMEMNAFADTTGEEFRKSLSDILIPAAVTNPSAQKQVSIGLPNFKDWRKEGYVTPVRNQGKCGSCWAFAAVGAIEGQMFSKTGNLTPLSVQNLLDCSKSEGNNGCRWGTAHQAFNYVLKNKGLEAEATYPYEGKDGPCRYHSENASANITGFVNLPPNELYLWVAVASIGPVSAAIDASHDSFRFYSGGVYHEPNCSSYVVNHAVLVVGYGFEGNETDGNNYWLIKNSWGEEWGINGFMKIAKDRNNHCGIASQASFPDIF
The experiment in a line: Binding affinity to cathepsin J in crude rat liver homogenates using [125I]DCG-04 based competition protein labeling by SDS-PAGE method. It counts as tissue-based. The procedure, abridged: as §1

Assay [4] has as its target T2, Pro-cathepsin H (Rattus norvegicus, UniProt P00786).
T2 sequence (P00786 whole entry): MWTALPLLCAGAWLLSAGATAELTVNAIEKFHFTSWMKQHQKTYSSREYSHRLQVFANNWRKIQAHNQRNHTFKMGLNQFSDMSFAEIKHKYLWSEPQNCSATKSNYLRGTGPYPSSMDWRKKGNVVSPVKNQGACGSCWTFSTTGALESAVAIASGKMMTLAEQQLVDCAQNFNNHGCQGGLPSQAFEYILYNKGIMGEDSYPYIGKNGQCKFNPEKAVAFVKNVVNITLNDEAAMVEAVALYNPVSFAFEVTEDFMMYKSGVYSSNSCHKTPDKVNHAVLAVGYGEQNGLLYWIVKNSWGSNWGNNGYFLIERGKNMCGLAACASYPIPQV
As to the kind of experiment: Binding affinity to cathepsin H in crude rat liver homogenates using [125I]DCG-04 based competition protein labeling by SDS-PAGE method. In kind it is tissue-based. The procedure, abridged:
as §1

In assay [5] the target is T3, Dipeptidyl peptidase 1 (Rattus norvegicus, UniProt P80067).
T3 sequence (P80067 whole entry): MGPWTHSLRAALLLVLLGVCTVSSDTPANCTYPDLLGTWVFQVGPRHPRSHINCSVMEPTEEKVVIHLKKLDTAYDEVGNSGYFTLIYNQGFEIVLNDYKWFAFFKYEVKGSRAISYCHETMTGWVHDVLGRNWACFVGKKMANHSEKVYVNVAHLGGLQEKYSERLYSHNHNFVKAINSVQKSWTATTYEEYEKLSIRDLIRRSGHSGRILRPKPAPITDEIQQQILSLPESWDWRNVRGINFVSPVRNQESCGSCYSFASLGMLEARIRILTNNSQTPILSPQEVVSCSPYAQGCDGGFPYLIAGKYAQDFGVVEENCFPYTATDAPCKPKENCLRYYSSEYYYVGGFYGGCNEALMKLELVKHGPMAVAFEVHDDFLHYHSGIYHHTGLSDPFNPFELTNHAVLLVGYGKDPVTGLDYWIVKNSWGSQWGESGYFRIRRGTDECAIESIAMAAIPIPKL
As to the kind of experiment: Binding affinity to cathepsin C in crude rat liver homogenates using [125I]DCG-04 based competition protein labeling by SDS-PAGE method. In kind it is tissue-based. The procedure, abridged:
as §1

Assay [6] has as its target T4, Dipeptidyl peptidase 1 (Rattus norvegicus) (UniProt P80067).
T4 sequence (whole entry): T3 sequence (P80067 whole entry)
As to the kind of experiment: Binding affinity to cathepsin C in crude rat liver homogenates using [125I]DCG-04 based competition protein labeling up to 50 uM by SDS-PAGE method. It counts as tissue-based. Summed up: as §1

In assay [7] the target is T5, Cathepsin J (Rattus norvegicus) (UniProt Q63088).
T5 sequence (whole entry): T1 sequence (Q63088 whole entry)
As to the kind of experiment: Binding affinity to cathepsin J in crude rat liver homogenates using [125I]DCG-04 based competition protein labeling up to 50 uM by SDS-PAGE method. It counts as tissue-based. Summed up: as §1

The target of assay [8] is Cathepsin Z (Rattus norvegicus) (UniProt Q9R1T3). The experiment in a line: Binding affinity to cathepsin Z in crude rat liver homogenates using [125I]DCG-04 based competition protein labeling up to 50 uM by SDS-PAGE method. In kind it is tissue-based. Summed up:
as §1

Assay [9] addresses T6, Pro-cathepsin H (Rattus norvegicus) (UniProt P00786).
T6 sequence (whole entry): T2 sequence (P00786 whole entry)
As to the kind of experiment: Binding affinity to cathepsin H in crude rat liver homogenates using [125I]DCG-04 based competition protein labeling up to 50 uM by SDS-PAGE method. In kind it is tissue-based. The procedure, abridged:
as §1

Assay [10] has as its target Cathepsin B (Rattus norvegicus) (UniProt P00787). The experiment in a line: Binding affinity to cathepsin B in crude rat liver homogenates using [125I]DCG-04 based competition protein labeling up to 50 uM by SDS-PAGE method. It counts as tissue-based. The procedure, abridged:
as §1

In assay [11] the target is T7, Procathepsin L (Rattus norvegicus) (UniProt P07154).
T7 sequence (whole entry): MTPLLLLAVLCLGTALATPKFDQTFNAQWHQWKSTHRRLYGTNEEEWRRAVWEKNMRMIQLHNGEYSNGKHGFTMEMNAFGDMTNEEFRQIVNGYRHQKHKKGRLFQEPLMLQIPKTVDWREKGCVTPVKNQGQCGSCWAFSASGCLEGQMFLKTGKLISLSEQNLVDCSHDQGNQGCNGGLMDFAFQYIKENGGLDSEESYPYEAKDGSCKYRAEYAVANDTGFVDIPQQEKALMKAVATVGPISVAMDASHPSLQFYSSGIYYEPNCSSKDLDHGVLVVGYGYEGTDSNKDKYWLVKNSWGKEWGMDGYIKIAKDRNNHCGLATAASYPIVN
The experiment in a line: Binding affinity to cathepsin L in crude rat liver homogenates assessed as protein labeling. The conditions noted are these: tested as the 125I-labelled form. It counts as tissue-based.

Assay [12] deals with Arg-gingipain-1 proteinase (Porphyromonas gingivalis) (UniProt Q51816). The experiment in a line: Binding affinity to Arg-gingipain in total lcrude cell lysates of Porphyromonas gingivalis assessed as protein lebeling. The conditions noted are these: tested as the 125I-labelled form.
Assay [13] concerns the target Lys-gingipain (Porphyromonas gingivalis (strain ATCC 33277 / DSM 20709 / JCM 12257)) (UniProt B2RLK2). The experiment in a line: Binding affinity to Lys-gingipain in total lcrude cell lysates of Porphyromonas gingivalis assessed as protein lebeling. The conditions noted are these: tested as the 125I-labelled form.

Active and inactive are the calls of the source. No cut-off for these calls is given here.

We go through twelve compounds from ChEMBL document CHEMBL1221168, “Activity-based probes that target diverse cysteine protease families” (Nat Chem Biol, 2005).

For `CC(=O)N[C@@H](Cc1ccc(O)cc1)C(=O)N[C@@H](Cc1ccccc1)C(=O)N[C@@H](CCCNC(=N)N)C(=O)COC(=O)c1c(C)cccc1C`, the concentration for half-maximal inhibition (IC50) (as a rule, the point on the concentration scale where inhibition reaches its midpoint) in assay [1] stood at 0.0073 µM; in [2], 4.7 µM; in [3], 3.6 µM; in assay [4], 12 µM; in assay [5] it was 3.6 µM.
For `COc1ccc(C(=O)ONC(=O)CNC(=O)[C@H](Cc2ccccc2)NC(=O)OCc2ccccc2)cc1`, the IC50 is 1.2 µM in assay [1]; 1.5 µM in assay [2]; 8.3 µM in [3]; 6.6 µM in [4]; 8.3 µM in [5].
As for `Cc1cccc(C)c1C(=O)OCC(=O)[C@H](CCCNC(=N)N)NC(=O)[C@H](Cc1ccccc1)NC(=O)OCc1ccccc1`, the inhibition result in [6], in assay [7], in [8] and in assay [9] was “inactive” throughout.
Take `COc1ccc(C(=O)OCC(=O)CNC(=O)[C@H](Cc2ccccc2)NC(=O)OCc2ccccc2)cc1`: the inhibition result in assay [6], in assay [7], in [10], in assay [8] and in assay [9] was “inactive” throughout.
`CC(=O)N[C@@H](CCCCNC(=O)CCCCC1SC[C@H]2NC(=O)N[C@@H]12)C(=O)N[C@@H](Cc1ccc(O)c(I)c1)C(=O)NCCCCCC(=O)NCC(=O)COC(=O)c1c(C)cccc1C` (stereo partly specified): the outcome in [11] was Active.
`Cc1cccc(C)c1C(=O)OCC(=O)CNC(=O)[C@H](Cc1ccccc1)NC(=O)OCc1ccccc1`: in assay [1], the half-maximal inhibitory concentration (IC50) was found to be 0.12 µM. Also, the inhibition entry in assay [6], in assay [7], in assay [8] and in [9] was “inactive” throughout.
As for `CC(=O)N[C@@H](Cc1ccc(O)cc1)C(=O)N[C@@H](Cc1ccccc1)C(=O)NCC(=O)COC(=O)c1c(C)cccc1C`, the concentration for half-maximal inhibition (IC50) came to 0.22 µM in [1]; 39 µM in assay [2]; 6.4 µM in [3]; 7.9 µM in assay [4]; 6.4 µM in assay [5].
With `CC(=O)N[C@@H](CCCCNC(=O)CCCCC1SC[C@H]2NC(=O)N[C@@H]12)C(=O)N[C@@H](Cc1ccc(O)c(I)c1)C(=O)NCCCCCC(=O)N[C@@H](CCCNC(=N)N)C(=O)COC(=O)c1c(C)cccc1C` (stereo partly specified), the outcome in [12] and in [13] was Active.
Regarding `CC(=O)N[C@@H](CCCCNC(=O)CCCCC1SC[C@H]2NC(=O)N[C@@H]12)C(=O)N[C@@H](Cc1ccc(O)c(I)c1)C(=O)NCCCCCC(=O)N[C@@H](CC(C)C)C(=O)COC(=O)c1c(C)cccc1C` (stereo partly specified), in assay [11], the outcome was Active.
For the compound `CC(=O)N[C@@H](CCCCNC(=O)CCCCC1SC[C@H]2NC(=O)N[C@@H]12)C(=O)N[C@@H](Cc1ccc(O)c(I)c1)C(=O)NCCCCCC(=O)N[C@@H](CCCCN)C(=O)COC(=O)c1c(C)cccc1C` (stereo partly specified), the result in assay [12] and in assay [13] was Active.
For the compound `Cc1cccc(C)c1C(=O)OCC(=O)CNC(=O)[C@H](CC(C)C)NC(=O)OCc1ccccc1`, the IC50 in assay [1] came out at 0.92 µM; in assay [3] it was 49 µM; in assay [4], 7.9 µM; in assay [5], 49 µM. Besides, the inhibition result in [8] is “inactive”.
`Cc1cccc(C)c1C(=O)OCC(=O)[C@H](CCCN=C(N)N)NC(=O)[C@H](Cc1ccccc1)NC(=O)OCc1ccccc1` returned an IC50 in assay [1] of 0.015 µM.
